Reference: ChEMBL document CHEMBL3414473
Active and inactive are the calls of the source. The rule behind the calls is not given here.

Tests used:
PC-3 [1] = test: In vivo antitumor efficacy in human PC3 cells xenografted athymic nude mouse assessed as inhibition of tumor growth at 100 mg/kg, po for 21 days relative to vehicle treated control; assay type: functional, organism-based; set-up: dose 100 mg/kg
Method in brief: (§1)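 Athymic nude mice given PC-3 cells sc (1 × 10⁶ per mouse); at about 50 mm³, randomized (n = 7) and dosed once daily for 21 days either ip at 50 mg/kg (vehicle saline/PEG400/DMSO/Tween 80, 65:20:10:5) or by oral gavage at 100 mg/kg (vehicle 0.5% methylcellulose/0.1% Tween 80 in water). Tumor volume measured weekly by calipers (width² × length × 0.52); phospho-proteins checked by Western blotting of tumor lysates.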

PC-3 [2] = test: In vivo antitumor efficacy in human PC3 cells xenografted athymic nude mouse assessed as decrease in phosphorylation of IKK in tumor at 100 mg/kg, po for 21 days relative to vehicle treated control; assay type: functional, organism-based; set-up: dose 100 mg/kg; method in brief: as §1
[3] = biological target: T1, PH domain leucine-rich repeat-containing protein phosphatase 1 (Homo sapiens, UniProt O60346); test: Inhibition of PHLPP1-mediated reduction in phosphorylation of IKK in human PC3 cells after 24 hrs by Western blot analysis; assay type: cell-based; settings: PC-3
T1 sequence (O60346 whole entry, the tested form may be a part): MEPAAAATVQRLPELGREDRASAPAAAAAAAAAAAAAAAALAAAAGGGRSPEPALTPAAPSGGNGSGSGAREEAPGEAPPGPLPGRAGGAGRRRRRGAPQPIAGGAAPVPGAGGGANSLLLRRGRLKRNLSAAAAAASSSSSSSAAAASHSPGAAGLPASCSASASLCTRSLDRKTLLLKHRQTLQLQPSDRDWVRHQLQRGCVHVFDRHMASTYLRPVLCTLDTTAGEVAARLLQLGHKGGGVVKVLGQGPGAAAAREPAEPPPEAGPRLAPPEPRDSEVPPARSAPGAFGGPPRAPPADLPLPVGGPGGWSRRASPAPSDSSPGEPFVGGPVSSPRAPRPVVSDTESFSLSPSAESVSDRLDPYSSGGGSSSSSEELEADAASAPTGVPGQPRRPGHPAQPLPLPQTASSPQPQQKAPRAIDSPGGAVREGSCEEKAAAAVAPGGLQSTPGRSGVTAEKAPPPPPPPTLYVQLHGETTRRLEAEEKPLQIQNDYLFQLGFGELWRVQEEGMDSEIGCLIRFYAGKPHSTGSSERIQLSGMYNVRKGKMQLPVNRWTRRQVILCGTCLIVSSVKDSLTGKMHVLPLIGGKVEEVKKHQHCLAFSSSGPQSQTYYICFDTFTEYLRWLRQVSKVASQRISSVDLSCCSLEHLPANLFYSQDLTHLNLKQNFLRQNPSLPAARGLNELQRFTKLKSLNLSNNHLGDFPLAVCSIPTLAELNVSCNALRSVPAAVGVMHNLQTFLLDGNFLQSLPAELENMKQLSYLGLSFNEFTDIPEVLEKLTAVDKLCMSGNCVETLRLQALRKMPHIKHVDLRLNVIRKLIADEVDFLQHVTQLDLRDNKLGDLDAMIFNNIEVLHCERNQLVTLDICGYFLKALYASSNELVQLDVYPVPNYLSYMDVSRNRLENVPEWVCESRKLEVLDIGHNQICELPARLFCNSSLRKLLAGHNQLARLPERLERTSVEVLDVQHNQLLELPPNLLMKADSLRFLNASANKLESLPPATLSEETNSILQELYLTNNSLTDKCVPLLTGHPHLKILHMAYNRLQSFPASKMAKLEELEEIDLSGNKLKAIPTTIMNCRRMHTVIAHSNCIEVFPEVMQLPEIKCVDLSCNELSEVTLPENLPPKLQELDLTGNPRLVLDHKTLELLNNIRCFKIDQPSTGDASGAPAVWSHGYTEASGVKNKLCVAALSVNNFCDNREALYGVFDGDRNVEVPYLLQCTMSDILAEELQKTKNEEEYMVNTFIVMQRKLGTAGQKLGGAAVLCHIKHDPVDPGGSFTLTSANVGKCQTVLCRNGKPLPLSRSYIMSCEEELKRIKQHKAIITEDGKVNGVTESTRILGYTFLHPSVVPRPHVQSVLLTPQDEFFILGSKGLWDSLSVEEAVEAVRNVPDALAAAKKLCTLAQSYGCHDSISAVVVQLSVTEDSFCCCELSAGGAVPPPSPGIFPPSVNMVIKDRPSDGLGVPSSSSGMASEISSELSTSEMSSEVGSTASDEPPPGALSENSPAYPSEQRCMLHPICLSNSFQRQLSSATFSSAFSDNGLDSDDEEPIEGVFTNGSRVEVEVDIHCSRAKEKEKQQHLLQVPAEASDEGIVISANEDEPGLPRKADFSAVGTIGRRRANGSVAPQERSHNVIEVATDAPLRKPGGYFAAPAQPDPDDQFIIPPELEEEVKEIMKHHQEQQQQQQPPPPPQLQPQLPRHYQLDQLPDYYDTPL
Method in brief: (§2)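 LNCaP or PC-3 cells treated at various concentrations for 24 h in serum-free medium. Lysed in SDS buffer (50 mM Tris pH 8, 10 mM EDTA, 1% SDS, protease inhibitors); equal protein run on SDS-PAGE and transferred to nitrocellulose. Primary antibodies 1:1000 overnight at 4 °C, HRP secondary 1:2000; detected by ECL.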

PC-3 [4] = test: In vivo antitumor efficacy in human PC3 cells xenografted athymic nude mouse assessed as decrease in phosphorylation of MDM2 in tumor at 50 mg/kg, ip for 21 days relative to vehicle treated control; assay type: functional, organism-based; set-up: dose 50 mg/kg; method in brief: as §1
[5] = biological target: T1, PH domain leucine-rich repeat-containing protein phosphatase 1; test: Inhibition of PHLPP1-mediated reduction in phosphorylation of Akt at Thr308 in human LNCAP cells after 24 hrs by Western blot analysis; assay type: cell-based; method in brief: as §2
[6] = biological target: T2, 3-phosphoinositide-dependent protein kinase 1 (Homo sapiens, UniProt O15530); test: Binding affinity to GST-tagged PH domain of PDK1 (unknown origin) by surface Plasmon resonance spectroscopy
T2 sequence (O15530 whole entry): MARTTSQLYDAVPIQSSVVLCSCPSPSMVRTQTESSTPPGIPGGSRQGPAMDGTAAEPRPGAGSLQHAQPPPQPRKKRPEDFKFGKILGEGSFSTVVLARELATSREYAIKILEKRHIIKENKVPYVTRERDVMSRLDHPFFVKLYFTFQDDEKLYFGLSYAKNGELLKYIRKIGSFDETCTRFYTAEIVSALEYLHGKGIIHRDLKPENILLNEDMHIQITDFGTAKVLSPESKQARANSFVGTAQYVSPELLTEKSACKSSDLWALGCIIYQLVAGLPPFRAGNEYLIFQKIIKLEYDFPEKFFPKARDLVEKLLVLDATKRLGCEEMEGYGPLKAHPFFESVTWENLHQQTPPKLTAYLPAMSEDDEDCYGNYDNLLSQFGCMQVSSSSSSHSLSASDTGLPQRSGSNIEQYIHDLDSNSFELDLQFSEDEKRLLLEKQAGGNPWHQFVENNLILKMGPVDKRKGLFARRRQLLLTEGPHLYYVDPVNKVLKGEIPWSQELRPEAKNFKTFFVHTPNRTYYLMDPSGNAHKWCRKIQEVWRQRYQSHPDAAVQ
Method in brief: (§3)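 SPR: GST-tagged PH domain fusion protein immobilized on CM5 chip by amine coupling to about 17000 RU. Analyte injected at 1–20 µM at 30 µL/min; DMSO in samples and running buffer ≤1% (v/v). Kd obtained from sensorgram fitting.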

[7] = biological target: T1, PH domain leucine-rich repeat-containing protein phosphatase 1; test: Inhibition of PHLPP1-mediated reduction in phosphorylation of Akt at Ser473 in human PC3 cells after 24 hrs by Western blot analysis; assay type: cell-based; settings: PC-3; method in brief: as §2
[8] = biological target: RAC-alpha serine/threonine-protein kinase (Homo sapiens, UniProt P31749); test: Binding affinity to GST-tagged PH domain of AKT (unknown origin) by surface Plasmon resonance spectroscopy; method in brief: as §3
Sequence of RAC-alpha serine/threonine-protein kinase (P31749 whole entry, the tested form may be a part): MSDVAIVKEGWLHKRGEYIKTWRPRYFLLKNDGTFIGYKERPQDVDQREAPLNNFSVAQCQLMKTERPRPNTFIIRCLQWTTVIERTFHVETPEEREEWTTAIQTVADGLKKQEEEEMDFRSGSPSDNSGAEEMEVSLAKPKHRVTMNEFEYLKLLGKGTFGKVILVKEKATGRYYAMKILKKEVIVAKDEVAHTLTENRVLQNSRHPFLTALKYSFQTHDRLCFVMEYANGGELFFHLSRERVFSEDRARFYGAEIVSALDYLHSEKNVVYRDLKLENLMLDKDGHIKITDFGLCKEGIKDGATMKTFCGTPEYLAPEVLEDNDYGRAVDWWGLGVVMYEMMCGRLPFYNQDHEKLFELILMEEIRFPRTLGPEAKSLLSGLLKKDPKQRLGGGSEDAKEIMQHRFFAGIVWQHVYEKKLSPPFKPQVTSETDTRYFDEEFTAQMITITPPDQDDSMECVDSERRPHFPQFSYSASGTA

LNCaP [9] = test: Antiproliferative activity against human LNCAP cells assessed as suppression of cell viability after 24 hrs by MTT assay; assay type: functional, cell-based
Method in brief: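 LNCaP cells seeded at 5000/well on poly-L-lysine-coated plates in 10% FBS; 24 h later exposed to agents in serum-free medium for 24 h. Viability expressed as percent of vehicle control; IC50 derived.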

[10] = biological target: T1, PH domain leucine-rich repeat-containing protein phosphatase 1; test: Inhibition of PHLPP1-mediated reduction in phosphorylation of MDM2 in human PC3 cells after 24 hrs by Western blot analysis; assay type: cell-based; settings: PC-3; method in brief: as §2
LNCaP [11] = test: Induction of PHLPP1 localization to human LNCAP cell membrane at 5 uM after 24 hrs by immunofluorescence staining analysis; assay type: functional, cell-based
Method in brief: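 LNCaP cells on poly-L-lysine-coated surfaces, treated in serum-free medium for 24 h. Fixed in 4% formaldehyde, permeabilized with 0.1% Triton X-100, blocked in 1% FBS, primary antibody (1:300) overnight, then Alexa Fluor secondary 2 h; DAPI nuclei; confocal imaging with cross-sectional fluorescence intensity analysis.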

[12] = biological target: T1, PH domain leucine-rich repeat-containing protein phosphatase 1; test: Inhibition of PHLPP1-mediated reduction in phosphorylation of IKK in human LNCAP cells after 24 hrs by Western blot analysis; assay type: cell-based; method in brief: as §2

inhibition [3]: Dose-dependent effect | inhibition [5]: inactive | Kd [6]: 19.5 µM | inhibition [7]: Dose-dependent effect | Kd [8]: 0.2 µM | IC50 (LNCaP [9]): 3 µM | inhibition [10]: Dose-dependent effect | inhibition [12]: Dose-dependent effect
SMILES: Cc1c(S(N)(=O)=O)cc2c(c1C)OC(C)(CCCC(C)C)CC2 (configuration not stated)
Activity (PC-3 [1]): Active | Activity (PC-3 [2]): Active | inhibition (PC-3 [4]): Active | Activity (LNCaP [11]): Active
